The results in this text go back to ChEMBL document CHEMBL2034909, “Inhibition of thioredoxin reductase by a novel series of bis-1,2-benzisoselenazol-3(2H)-ones: Organoselenium compounds for cancer therapy” (Bioorg Med Chem, 2012).

The IC50 is the midpoint of a concentration-inhibition curve. As usually defined, the inhibition is how much of the control response was suppressed.

A short description of assay [1]: Growth inhibition of human U87MG cells after 48 hrs by MTT assay. It counts as functional, cell-based, U-87MG ATCC. The settings on record: U-87 MG. Summed up: (§1)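 Exponentially growing cells were seeded at 4000–5000 per well. LoVo was grown in RPMI 1640 and MIA PaCa-2 and U87 MG in DMEM, each with 10% FBS and penicillin/streptomycin at 37 °C under 5% CO2. Compounds in DMSO (0–50 μM) were added for 48 h, and growth was read by MTT.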

Assay [2] has as its target T1, Thioredoxin reductase (Homo sapiens, UniProt Q16881+Q9NNW7+Q86VQ6). Nature of the assay: Inhibition of TrxR in human U87MG cells after 12 hrs by insulin-reducing method. It counts as cell-based. The settings on record: for IC50: u-87mg atcc. In outline: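 U87 MG cells were treated with graded compound concentrations for 12 h, with 1% DMSO as control. Reactions were quenched with guanidine-HCl/DTNB and read at A412. The Trx-free blank was subtracted.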

In assay [3] the target is T1, Thioredoxin reductase. Nature of the assay: Inhibition of human C-terminal truncated TrxR. The assay is classed as protein assay.
The next assay deals with MIA PaCa-2. Nature of the assay: Growth inhibition of human MIAPaCa2 cells after 48 hrs by MTT assay. The assay is classed as functional, cell-based. The settings on record: MIA PaCa-2, 48 h. Summed up: as §1
For orientation: Formazan colour is commonly taken as a measure of viable cells.

In assay [4] the target is T2, Glutathione reductase, mitochondrial (Homo sapiens) (UniProt P00390).
T2 sequence (whole entry): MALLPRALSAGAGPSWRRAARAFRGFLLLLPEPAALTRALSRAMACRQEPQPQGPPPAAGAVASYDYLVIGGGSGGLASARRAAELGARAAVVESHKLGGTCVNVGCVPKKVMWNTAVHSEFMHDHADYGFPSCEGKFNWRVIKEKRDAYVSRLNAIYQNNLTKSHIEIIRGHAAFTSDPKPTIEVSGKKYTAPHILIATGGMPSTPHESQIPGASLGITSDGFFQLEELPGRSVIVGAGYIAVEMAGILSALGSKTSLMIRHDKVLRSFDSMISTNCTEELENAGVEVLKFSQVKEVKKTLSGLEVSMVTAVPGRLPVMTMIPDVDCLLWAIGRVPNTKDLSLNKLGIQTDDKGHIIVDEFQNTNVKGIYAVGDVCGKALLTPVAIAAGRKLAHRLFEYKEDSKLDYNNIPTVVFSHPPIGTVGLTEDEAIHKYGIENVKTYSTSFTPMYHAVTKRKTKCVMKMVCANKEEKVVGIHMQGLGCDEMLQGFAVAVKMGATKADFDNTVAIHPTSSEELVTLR
Nature of the assay: Inhibition of human glutathione reductase at 100 uM after 10 mins by GSSH reduction assay.

The target in assay [5] is T3, Thioredoxin reductase 1, cytoplasmic (Rattus norvegicus) (UniProt O89049).
T3 sequence (whole entry): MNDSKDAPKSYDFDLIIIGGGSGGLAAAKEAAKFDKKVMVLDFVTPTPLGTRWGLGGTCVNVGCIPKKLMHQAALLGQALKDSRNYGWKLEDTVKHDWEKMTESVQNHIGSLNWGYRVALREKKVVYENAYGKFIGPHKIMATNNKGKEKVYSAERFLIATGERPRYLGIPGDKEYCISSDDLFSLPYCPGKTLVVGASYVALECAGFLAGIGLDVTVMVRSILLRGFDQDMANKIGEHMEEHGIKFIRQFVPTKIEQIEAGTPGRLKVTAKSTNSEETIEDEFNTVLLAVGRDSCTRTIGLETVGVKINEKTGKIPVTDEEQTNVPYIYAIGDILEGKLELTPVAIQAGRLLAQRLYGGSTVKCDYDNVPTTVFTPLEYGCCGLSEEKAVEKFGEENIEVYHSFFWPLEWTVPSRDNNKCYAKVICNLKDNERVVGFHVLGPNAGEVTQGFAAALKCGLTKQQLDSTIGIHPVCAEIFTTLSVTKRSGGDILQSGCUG
Nature of the assay: (§2) Inhibition of TrxR1 in rat liver homogenate preincubated for 5 mins measured by DNTB assay. It counts as tissue-based. Summed up:
(§3)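 Rat liver TrxR (purified, 10 μg) in 100 mM potassium phosphate, 2 mM EDTA, pH 7.4 with NADPH, pre-incubated 5 min with inhibitor (DMSO control) at room temperature. DTNB was then added and A412 increase followed over the first 120 s. IC50 given as mean ± SD of triplicate experiments.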

Another assay is filed under the species Homo sapiens. Nature of the assay: Inhibition of human […] Sec498Cys mutant at 100 uM after 10 mins by GSSH reduction assay.
The next assay concerns LoVo. The assay is described as follows: Growth inhibition of human LoVo cells after 48 hrs by MTT assay. It counts as functional, cell-based. Summed up:
as §1

The nature of assay [6]: Binding affinity to TrxR Sec498 residue at pH 8.5 after 2 hrs by BIAM assay.
Assay [7] is described as follows: Time dependent inhibition of TrxR.
Assay [8] can be described thus: Binding affinity to TrxR Cys497 residue at pH 8.5 after 2 hrs by BIAM assay.
Assay [9] can be described thus: Binding affinity to TrxR Sec498 residue at pH 6.5 after 2 hrs by BIAM assay.
A short description of assay [10]: Mixed type inhibition of TrxR by Michaelis-Menten plot analysis.
Assay [11] in a line: Reversible inhibition of TrxR by ultrafiltration assay.
The target of assay [12] is T4, Thioredoxin reductase 1, cytoplasmic (Rattus norvegicus, UniProt O89049).
T4 sequence (O89049 whole entry): T3 sequence (whole entry)
The assay is described as §2. The assay is classed as tissue-based. Summed up:
as §3

The target of assay [13] is T1, Thioredoxin reductase. Nature of the assay: Inhibition of TrxR in human U87MG cells at 20 uM after 12 hrs by insulin-reducing method. It counts as cell-based. As to conditions: U-87MG ATCC. In outline: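 U87 MG glioma cells were treated with compound for 12 h (1% DMSO control), washed in PBS, lysed in Triton/deoxycholate/EDTA/SDS/PMSF buffer and spun at 13000g. Lysate protein (40 µg, BCA) was incubated 30 min at 37 °C with HEPES pH 7.6, EDTA, 1 mM NADPH, 1 µM E. coli Trx and 2.5 mg/ml insulin. Quench with guanidine-HCl/DTNB, read A412, subtract the no-Trx blank.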

SMILES strings stand for the structures. The source made the active and inactive calls. The rule behind the calls is not given here.

As to `O=c1c2ccccc2[se]n1CCn1[se]c2ccccc2c1=O` [ETHASELEN], the IC50 in assay [1] was 6.41 µM; on Thioredoxin reductase [2], 5 µM; in the assay with MIA PaCa-2, 3.79 µM; in the assay with LoVo, 7.67 µM. The inhibition result (at Thioredoxin reductase [2] (U-87MG ATCC); in [5]) was “Dose-dependent effect” each time. Moreover, the inhibition entry (on Thioredoxin reductase [3]; in [4]; in the assay filed under Homo sapiens) was “inactive” throughout.
As for `COc1ccc2[se]n(CCn3[se]c4ccc(OC)cc4c3=O)c(=O)c2c1`, the inhibition entry in [6] was “Dose-dependent effect”; in assay [8], “Dose-dependent effect”; in assay [9], “Dose-dependent effect”; in assay [4], under 30%; in assay [5], “Dose-dependent effect”; on Thioredoxin reductase [13], over 90%. In addition, the IC50 in assay [1] turned out to be 1.64 µM; against Thioredoxin reductase [2] it was 2 µM; in the assay with MIA PaCa-2, 2.84 µM; in assay [12] it was 0.13 µM; with LoVo it was 5.28 µM. Besides, the inhibition result in assay [7], in assay [10] and in assay [11] was “Active” throughout.
